This is an account of results in PubChem BioAssay.

The structures appear in SMILES notation. The source made the active and inactive calls.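 How the source made its calls, unless noted: active means inhibition above 20% together with a positive visual image hit; inconclusive means visual image hit but inhibition not above 20%; inactive means no visual image hit.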

Test [1] is described as follows: inhibitors of TNFa-induced NFkB p65 translocation, primary screen, imaging, HUVEC, MLSMR starter and 10KST1 sets (AID 438).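 Further: compound added about 3h40 before a 20 min TNFalpha stimulation.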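 On inhibition: signal is the nuclear over cytoplasmic p65 intensity ratio per well.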 The note with it: HUVEC TNFa-induced p65 nuclear translocation; cell count: measured here: nuclei count (cytotoxicity indicator), at 2.08 µM; inhibition: at 2 µM, stronger effect = higher value, 0% TNFa-plus-vehicle, 100% no-TNFa wells.
Test [2] can be described thus: inhibitors of E-selectin induction by TNFa, primary screen, imaging, HUVEC, immunofluorescence, MLSMR starter and 10KST1 sets (AID 487;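 active means visually confirmed hit in the image check and inhibition above 20%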;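 on inhibition: signal is fraction of cell area covered by stained E-selectin grains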;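 on nuclei count: 100% = median nuclei count of all wells on the same plate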). The conditions noted are these: HUVEC TNFalpha-induced E-selectin immunofluorescence imaging, at 2 µM; inhibition: stronger effect = higher value; nuclei count: measured here: cell number, toxicity.
Test [3] can be described thus: DUSP6 inhibitors restoring Erk phosphorylation by chemical complementation, primary imaging in DUSP6-transfected HeLa (AID 609;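 active means compounds giving at least 50% inhibition in the cell-based MKP-3 phosphatase rescue imaging test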;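 on inhibition: phospho-Erk level distribution per well compared with pooled transfected vehicle control wells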). The conditions noted are these: HeLa MKP-3 transfected, phospho-Erk imaging KS statistic, at 10 µM, cells stimulated with TPA for 15 min.
The target in test [4] is Dual specificity protein phosphatase 6 (Homo sapiens) (UniProt Q16828). The description is as above. The conditions noted are these: HeLa MKP-3 transfected, phospho-Erk imaging KS statistic; at 10 µM; stronger effect = higher value; cells stimulated with TPA for 15 min.
The target in test [5] is Voltage-gated potassium channel subunit beta-2 (Rattus norvegicus) (UniProt P62483). In words: KvBeta enzyme negative modulators, primary screen, biochemical, NADPH fluorescence (AID 622;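 active means fluorescence slope higher than the sample average by over 3 SD, cut at about -0.22 in these data, passing the limit was not always enough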;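 further: slope of raw intensity against log time taken from 70 to 1610 s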). The conditions noted are these: recombinant KvBeta, 4-cyanobenzaldehyde reduction, at 10 µM, stronger effect = higher value.
Test [6] has the same target. In words: KvBeta positive modulators, primary screen, biochemical, NADPH fluorescence (AID 623;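 active means NADPH fluorescence slope more negative than the mean of all samples by about 3 SD, 99.7% confidence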;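 further: fluorescence intensity change per second fitted from 20 to 320 s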). The conditions noted are these: Recombinant KvBeta, NADPH fluorescence decrease slope, 10 min; at 10 µM; stronger effect = lower value.
Test [7] concerns the target Alpha-2C adrenergic receptor (Homo sapiens) (UniProt P18825). In words: modulators of alpha2C/GIRK thallium flux, primary screen, cell-based, HEK293 alpha2C/GIRK1/2 (AID 624;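 active means fluorescence slope after compound addition differing from the mean of all screened samples at 99.7% confidence, in either direction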;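 further: slope of fluorescence ratio to pre-addition baseline per second over 15 to 24 s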). The conditions noted are these: thallium flux BTC fluorescence, at 10 µM, actives lie on both sides.
Test [8] can be described thus: inhibitors of larval lipid processing in zebrafish, primary screen, whole organism, PED6 fluorescence, gall bladder and intestine (AID 686;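 active means a full or partial loss of lipid-probe fluorescence in the fish gall bladder, intestine or both, judged by eye; inactive means no fluorescence loss, or compound toxic to the fish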;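 further: larvae 5 to 7 days old with five fish per well; signal comes from phospholipase A2 cleavage of quenched PED6 carried via bile; overnight exposure to compound and PED6 before scoring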). The note with it: Zebrafish larvae PED6 lipid processing, fluorescence scoring; screened at 20 µM (by protocol). An outline of the steps:
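System: live zebrafish larvae aged 5-7 days, whole organism; measure: graded gall bladder and intestinal fluorescence inhibition per well; incubation: overnight exposure; reagent: ingested quenched lipid PED6 at 100 nM; signal: By-eye fluorescence microscopy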

Test [9] is described as follows: inhibitors of Chlamydomonas gravitaxis, primary screen, whole organism, Chlamydomonas reinhardtii, WT vs cilia-less mutant, absorbance, 96-well (AID 463189;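 active means inhibition at or above 50% relative to wild type and mutant plate controls; inactive means inhibition below 50%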;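 further: 0% = wild type cc124 cells in DMSO and 100% = ciliumless bld1 mutant cells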). The note with it: OD600 absorbance, 2 days, at 10 µM, stronger effect = higher value.
[10] abbreviates: measured here: cell density z-score.
The mark [11] stands for this setting: measured here: nuclear c-Myc green intensity z-score.
Setting [12] is: measured here: nuclear pErk red intensity z-score, stronger effect = higher value.

Chain of Dual specificity protein phosphatase 6 (Homo sapiens) (Q16828 whole entry, looked up): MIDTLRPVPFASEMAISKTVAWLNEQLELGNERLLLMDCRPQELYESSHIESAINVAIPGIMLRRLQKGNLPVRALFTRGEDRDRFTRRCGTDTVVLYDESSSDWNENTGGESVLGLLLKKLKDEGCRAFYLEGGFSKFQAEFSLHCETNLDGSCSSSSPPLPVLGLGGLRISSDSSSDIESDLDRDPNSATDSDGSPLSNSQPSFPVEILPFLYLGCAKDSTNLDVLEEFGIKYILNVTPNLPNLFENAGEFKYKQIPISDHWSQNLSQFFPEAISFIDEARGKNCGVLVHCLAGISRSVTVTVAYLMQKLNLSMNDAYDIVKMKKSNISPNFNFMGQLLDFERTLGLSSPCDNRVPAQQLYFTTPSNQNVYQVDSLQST
Chain of Alpha-2C adrenergic receptor (Homo sapiens) (P18825 whole entry, looked up): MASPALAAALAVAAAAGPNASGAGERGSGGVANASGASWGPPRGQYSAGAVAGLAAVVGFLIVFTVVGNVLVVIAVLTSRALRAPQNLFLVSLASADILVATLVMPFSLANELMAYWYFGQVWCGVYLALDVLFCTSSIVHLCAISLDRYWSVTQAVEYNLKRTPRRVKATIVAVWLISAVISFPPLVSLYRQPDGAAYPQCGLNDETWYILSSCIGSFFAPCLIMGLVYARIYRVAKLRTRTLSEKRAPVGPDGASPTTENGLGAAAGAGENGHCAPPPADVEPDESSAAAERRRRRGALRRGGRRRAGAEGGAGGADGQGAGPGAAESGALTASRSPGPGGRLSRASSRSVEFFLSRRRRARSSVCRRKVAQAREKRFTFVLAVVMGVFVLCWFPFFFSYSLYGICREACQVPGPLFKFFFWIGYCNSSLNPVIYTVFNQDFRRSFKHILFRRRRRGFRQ
Chain of Voltage-gated potassium channel subunit beta-2 (Rattus norvegicus) (P62483 whole entry, looked up): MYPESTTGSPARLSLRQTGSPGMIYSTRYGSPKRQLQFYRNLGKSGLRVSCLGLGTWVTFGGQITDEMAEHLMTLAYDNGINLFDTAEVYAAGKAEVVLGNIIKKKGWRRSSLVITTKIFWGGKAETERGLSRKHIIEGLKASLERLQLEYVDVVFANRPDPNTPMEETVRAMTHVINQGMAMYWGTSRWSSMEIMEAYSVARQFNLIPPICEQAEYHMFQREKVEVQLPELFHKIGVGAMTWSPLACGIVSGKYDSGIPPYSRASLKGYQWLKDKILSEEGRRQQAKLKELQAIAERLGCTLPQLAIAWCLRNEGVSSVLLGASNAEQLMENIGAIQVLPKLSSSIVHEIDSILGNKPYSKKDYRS

Consider `O=C(c1ccc(=O)oc1)N1CCOCC1`, for which the cell count in [1] is 357. The inhibition was -5.3% (inactive) in test [1], -8.3% (inactive) in [2], -6.59% (inactive) in [4] and 25% (inactive) in test [9]. The nuclei count in test [2] amounted to 167%. In addition, the z-score in [3] (setting [10]) was 1.26; in [3] (setting [11]), -0.649; in test [3] (setting [12]), 0.718. Also, in [5], the fluorescence slope is -0.46 (inactive). Besides, the NADPH fluorescence slope in [6] was -0.000126 (inactive). The slope in test [7] was 0.0053 (inactive). Further, in [8], the compound was classed as inactive.

For the compound `N#CCCSc1nc(N2CCOCC2)c2c(c1C#N)CCCC2`, the cell count in test [1] was determined as 572. The inhibition in [1] is -15.5% (inactive); in test [2], -43.5% (inactive); in test [4], 5.65% (inactive); in test [9] it was -11.5% (inactive). This compound came in with a nuclei count in [2] of 168%. In addition, the figures for the z-score in [3] (setting [10]), in [3] (setting [11]) and in test [3] (setting [12]) were -1.47, -0.393 and -0.37, respectively. For the same compound, the fluorescence slope in [5] was -0.357 (inactive). Besides, the NADPH fluorescence slope in test [6] is 1.4e-05 (inactive). In addition, the slope in [7] is 0.00506 (inactive). The outcome in test [8] was inactive.

`CN1CCc2c(sc3c2C(=O)NC(c2ccco2)N3)C1` (configuration not stated): the cell count in [1] was determined as 554. The inhibition in [1] is -12% (inactive); in [2] it was -9.3% (inactive); in test [4] it was 4.72% (inactive); in test [9] it was 7.66% (inactive). Moreover, the nuclei count in test [2] stood at 170%. In addition, the z-score in test [3] (setting [10]) is -0.0126; in [3] (setting [11]) it was -0.484; in test [3] (setting [12]), 0.477. For the same compound, in [5], the fluorescence slope was -0.43 (inactive). Moreover, the NADPH fluorescence slope in test [6] was -3.1e-06 (inactive). Further, in test [7], the slope is 0.00594 (inactive). Also, the compound was called inactive in test [8].

Consider `COCc1cc(=O)[nH]c(Nc2nc3ccc(C)cc3o2)n1`, for which the cell count in test [1] worked out at 568. Also, the inhibition in [1] was -19% (inactive); in test [2] it was -52.2% (inactive); in [4], -3.97% (inactive); in test [9], 2.95% (inactive). In [2], this compound registered a nuclei count of 156%. In addition, the z-score in [3] (setting [10]) is 0.289; in test [3] (setting [11]) it was 0.499; in test [3] (setting [12]) it was -0.0408. The fluorescence slope in test [5] was -0.463 (inactive). In addition, in test [6], the NADPH fluorescence slope is -4.8e-05 (inactive). Moreover, the slope in test [7] is 0.00626 (inactive). Besides, the outcome in test [8] was inactive.

On to `Nc1nnc(CC2=CCCCC2)s1`, for which the cell count in [1] was 579. In addition, the inhibition in test [1] was -13.4% (inactive); in [2], 28.3% (inactive); in test [4] it was -9.66% (inactive); in [9], 8.68% (inactive). In [2], this compound came in with a nuclei count of 152%. Moreover, the results for the z-score in test [3] (setting [10]), in test [3] (setting [11]) and in [3] (setting [12]) were -0.93, 0.818 and -0.135, respectively. Also, in test [5], the fluorescence slope is -0.396 (inactive). Also, the NADPH fluorescence slope in test [6] is -3.4e-05 (inactive). The slope in test [7] was 0.00749 (inactive). Also, the compound was called inactive in [8].

Turning to `COc1ccc(C(CC(=O)O)NC(=O)OC(C)(C)C)cc1` (configuration not stated), the cell count in [1] came out at 352. In addition, the inhibition in test [1] was -12.3% (inactive); in test [2], -60.6% (inactive); in [4], -7.01% (inactive); in test [9], -3.6% (inactive). In test [2], this compound yielded a nuclei count of 167%. The z-score in [3] (setting [10]) turned out to be 0.0535; in test [3] (setting [11]) it was 0.856; in [3] (setting [12]) it was 1.62. Also, the fluorescence slope in test [5] is -0.414 (inactive). Moreover, the NADPH fluorescence slope in [6] is -0.000134 (inactive). Further, in test [7], the slope is 0.00454 (inactive). Besides, in test [8], the call was inactive.

`Cc1ccc(-c2ccc(/C=N/c3ncn[nH]3)o2)cc1Cl`: in test [1], the cell count was determined as 555. Besides, the inhibition in test [1] was -7% (inactive); in test [2], 17.3% (inactive); in [4], 4.72% (inactive); in test [9] it was 0.03% (inactive). Further, the nuclei count in test [2] is 119%. The z-score came out at 1.47 in [3] (setting [10]), 1.26 in test [3] (setting [11]) and 0.207 in test [3] (setting [12]). The fluorescence slope in test [5] is -0.446 (inactive). For the same compound, the NADPH fluorescence slope in [6] is -1.9e-05 (inactive). Besides, in test [7], the slope was 0.00689 (inactive). Further, in test [8], the call was inactive.

Consider `Clc1cccc(-c2nn3c(COc4ccccc4)nnc3s2)c1`, for which, in [1], the cell count was 559. Besides, the inhibition in test [1] is -2.3% (inactive); in test [2] it was -53% (inactive); in test [4], -9.66% (inactive); in test [9], -2.6% (inactive). The compound also registered a nuclei count in [2] of 139%. In addition, the z-score in test [3] (setting [10]) was 0.34; in test [3] (setting [11]), 0.334; in test [3] (setting [12]), -0.356. Also, in [5], the fluorescence slope is -0.412 (inactive). The NADPH fluorescence slope in test [6] was -0.000153 (inactive). The slope in test [7] was 0.00768 (inactive). The call in test [8] was inactive.

Consider `c1coc(-c2nnc3sc(C4CCCCC4)nn23)c1`, for which the cell count in test [1] was 653. For the same compound, the inhibition was -0.1% (inactive) in [1], -85.2% (inactive) in [2], 1.12% (inactive) in test [4] and 77.6% (active) in [9]. The nuclei count in test [2] was found to be 170%. The z-score was -0.617 in test [3] (setting [10]), -0.759 in test [3] (setting [11]) and -0.627 in [3] (setting [12]). For the same compound, the fluorescence slope in test [5] is -0.451 (inactive). The NADPH fluorescence slope in test [6] is -0.000143 (inactive). In test [7], the slope was 0.00424 (inactive). Also, in [8], the compound was classed as inactive.

On to `CNc1ccccc1-c1nc2ccccc2n(C)c1=O`, for which the cell count in test [1] is 545. Further, the inhibition in test [1] was 1.8% (inactive); in [2] it was -41.8% (inactive); in test [4] it was 14% (inactive); in test [9], 16% (inactive). This compound returned a nuclei count in [2] of 154%. The z-score in [3] (setting [10]) was 0.495; in test [3] (setting [11]), -0.326; in test [3] (setting [12]), 0.207. Further, the fluorescence slope in [5] is -0.488 (inactive). In addition, the NADPH fluorescence slope in [6] was -7.9e-05 (inactive). In addition, the slope in test [7] was 0.00346 (inactive). Also, the outcome in [8] is “active; weak signal in gallbladder and intestine”.

Regarding `CNc1nc(C)c(C#N)cc1C(C)=O`, the cell count in test [1] was 481. Also, the inhibition in test [1] is -11.7% (inactive); in [2], 8.2% (inactive); in [4] it was 5.65% (inactive); in test [9], 26.6% (inactive). Further, the nuclei count in test [2] turned out to be 166%. In addition, the values for the z-score in test [3] (setting [10]), in [3] (setting [11]) and in [3] (setting [12]) were 0.906, -0.478 and -0.65, respectively. Moreover, the fluorescence slope in test [5] was -0.513 (inactive). The NADPH fluorescence slope in test [6] is -9.4e-05 (inactive). For the same compound, the slope in test [7] was 0.00563 (inactive). For the same compound, the compound was called inactive in test [8].

For `CC(=O)OC12CC3CC(C1)C(=NO)C(C3)C2`, the cell count in [1] was 541. The inhibition in test [1] was -10.2% (inactive); in test [2] it was -145% (inactive); in test [4], 33.7% (inactive); in [9] it was 39.2% (inactive). Further, in [2], the nuclei count came to 127%. Moreover, the results for the z-score in test [3] (setting [10]), in test [3] (setting [11]) and in [3] (setting [12]) were 1.34, -0.992 and -0.795, respectively. Also, the fluorescence slope in [5] is -0.512 (inactive). The NADPH fluorescence slope in [6] was -2.1e-05 (inactive). In [7], the slope was 0.00472 (inactive). In addition, the compound was classed as inactive in test [8].

Take `O=C(O)CC(NC(=O)COc1ccc(Cl)cc1Cl)C(=O)O` (configuration not stated): the cell count in test [1] was 629. The inhibition was -19.5% (inactive) in test [1], -11.7% (inactive) in test [2], -9.66% (inactive) in test [4] and 0.167% (inactive) in [9]. In test [2], the nuclei count came out at 197%. Besides, the z-score in [3] (setting [10]) is 0.18; in [3] (setting [11]), 0.773; in [3] (setting [12]), 0.0309. Moreover, the fluorescence slope in [5] was -0.404 (inactive). For the same compound, in test [6], the NADPH fluorescence slope is -7.4e-05 (inactive). In test [7], the slope is 0.00527 (inactive). In addition, the compound was classed as inactive in test [8].

For the compound `CCC1(C)Cc2ccccc2-c2nc(NCCO)n(-c3ccccc3)c(=O)c21` (configuration not stated), the cell count in [1] amounted to 467. Also, the inhibition is 0.9% (inactive) in test [1], -104% (inactive) in test [2], -14% (inactive) in [4] and -9.34% (inactive) in [9]. In test [2], this compound had a nuclei count of 137%. The z-score in [3] (setting [10]) is -0.977; in test [3] (setting [11]), 0.92; in [3] (setting [12]) it was 0.687. For the same compound, the fluorescence slope in [5] is -0.0137 (active). For the same compound, the NADPH fluorescence slope in test [6] was 6.5e-06 (inactive). Further, the slope in [7] is 0.00569 (inactive). In addition, in [8], the outcome was inactive.

For orientation: inhibition means the drop in the measured response relative to a control, in per cent.
